Values after ≈ are worked out from the molar mass of the structure shown. Each block holds one compound with its values, some of them ahead of it.
Columns and labels:
[1] = test system: A549; assay: Cytotoxicity against human A549 ATCC CCl-185 cells; type: functional, cell-based
In short: (§1)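 Lines maintained in log-phase growth in EMEM/neaa with 5% fetal calf serum, 10-2 M sodium bicarbonate, 0.1 g/L penicillin G and 0.1 g/L streptomycin sulfate. P-388 grown as suspension culture; A-549, HT-29 and MEL-28 as monolayers. Compounds dissolved in DMSO–MeOH (1:9). Read-out IC50 in µg/mL.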

[2] = test system: HT-29; assay: Cytotoxicity against human HT-29 ATCC HTB-38 cells; type: functional, cell-based; in short: as §1
[3] = test system: P388; assay: Cytotoxicity against mouse P388 ATCC CCL-46 cells; type: functional, cell-based; in short: as §1
[4] = biological target: Aldo-keto reductase family 1 member B1 (Homo sapiens, UniProt P15121); assay: Inhibition of human recombinant aldose reductase
In short: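 Recombinant human aldose reductase, purified by a published method. In vitro inhibition measured by a modified version of that method. Values given as IC50 in µg/mL.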

[5] = Cytotoxicity against human SK MEL28 ATCC HTB-72 cells; type: functional, cell-based; settings: SK-MEL-28; in short: as §1

SMILES: Cc1c(O)c(O)cc2c1C(=O)C[C@@H]1[C@@]2(C)CC[C@@]2(C)[C@@H]3C[C@@H](C)C(=O)C[C@]3(C)CC[C@]12C
- IC50 [1]: 5 µg/mL (≈ 11.4 µM)
- IC50 [2]: 10 µg/mL (≈ 22.8 µM)
- IC50 [3]: 5 µg/mL (≈ 11.4 µM)
- IC50 [4]: 57 µM
- IC50 [5]: 10 µg/mL (≈ 22.8 µM)

- IC50 [4]: 57.5 µM
SMILES: C[C@@H]1C[C@@H]2[C@@](C)(CC[C@@]3(C)[C@@]2(C)CC=C2c4cc(O)c(O)c(C=O)c4C=C[C@]23C)CC1=O
- IC50 [1]: 10 µg/mL (≈ 23 µM)
- IC50 [2]: 10 µg/mL (≈ 23 µM)
- IC50 [3]: 10 µg/mL (≈ 23 µM)
- IC50 [5]: 10 µg/mL (≈ 23 µM)

- IC50 [4]: 57 µM
SMILES: CC1=C(O)C(=O)C=C2C1=C[C@H](O)[C@@H]1[C@@]2(C)CC[C@@]2(C)[C@@H]3C[C@@H](C)C(=O)C[C@]3(C)CC[C@]12C
- IC50 [1]: 5 µg/mL (≈ 11.4 µM)
- IC50 [2]: 5 µg/mL (≈ 11.4 µM)
- IC50 [3]: 5 µg/mL (≈ 11.4 µM)
- IC50 [5]: 5 µg/mL (≈ 11.4 µM)

- IC50 [4]: 57.3 µM
SMILES: CC1=C(O)C(=O)C=C2C1=CC(=O)[C@@H]1[C@@]2(C)CC[C@@]2(C)[C@@H]3C[C@@H](C)C(=O)C[C@]3(C)CC[C@]12C [AMAZOQUINONE]
- IC50 [1]: 5 µg/mL (≈ 11.5 µM)
- IC50 [2]: 5 µg/mL (≈ 11.5 µM)
- IC50 [3]: 2.5 µg/mL (≈ 5.73 µM)
- IC50 [5]: 5 µg/mL (≈ 11.5 µM)
